An excerpt weighted towards active compounds, which were near 1.5% of everything screened.
Jurkat NFkB inh – lowers PMA/ionomycin-induced NF-kB signal in Jurkat cells; PMA/ionomycin-induced NF-kB luciferase reporter, luminescence; inhibition, % at 4 µM; 330,000 tested, 0.53% active; AID 435003; in the data active means inhibition above about 50%
GASC-1 inh – human JMJD2C demethylase inhibition; inhibition, % at 2.35 µM; 330,000 tested, 0.069% active; Q9H3R0; AID 2099; GST-JMJD2C(1-420) H3K9me3 demethylation, DELFIA europium;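 active means more than half of a compound's replicate wells show inhibition beyond 50%, single wells judged on their own value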;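 further: signal counts dimethyl H3K9 product captured on neutravidin plate; 0% = median of DMSO wells and 100% = 0.3 times that DMSO median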
697 NFkB inh – lowers PMA/ionomycin-induced NF-kB signal in 697 B cells; 330,000 tested, 0.33% active; AID 435022; inhibition, % at 4 µM; 697 B-cell NF-kB luciferase reporter, 16 h; in the data active means inhibition above about 35%
GalR3 antag – blocks the human galanin receptor 3 | AID 651719 | HEK293 GalR3-CNG cAMP membrane potential fluorescence; galR3 body fused to GalR1 C-terminus | 360,000 tested, 0.44% active | O60755 | inhibition, % at 3 µM;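 active means inhibition above the screen-wide average plus 3 SD, cut at about 13% in these data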;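 further: forskolin and galanin both at EC90 stimulate the cells; cAMP rise reported by CNG channel membrane potential dye signal; 0% = forskolin plus galanin with DMSO and 100% = forskolin alone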
NR2E3 ag-1 – human photoreceptor-specific nuclear receptor agonism; CHO-S Gal4-NCOR/VP16-NR2E3 two-hybrid, luciferase; inhibition of corepressor binding, % at 3.98 µM; 360,000 tested, 0.35% active;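 active means inhibition above the mean of all tested compounds plus 3 SD, cut at about 70% in these data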;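 further: 0% = DMSO with NR2E3 transfected cells and 100% = cells lacking NR2E3 construct; higher means lower luciferase signal from less NR2E3 corepressor binding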
Target sequence (Q9Y5X4 whole entry, looked up, the tested form may be a part): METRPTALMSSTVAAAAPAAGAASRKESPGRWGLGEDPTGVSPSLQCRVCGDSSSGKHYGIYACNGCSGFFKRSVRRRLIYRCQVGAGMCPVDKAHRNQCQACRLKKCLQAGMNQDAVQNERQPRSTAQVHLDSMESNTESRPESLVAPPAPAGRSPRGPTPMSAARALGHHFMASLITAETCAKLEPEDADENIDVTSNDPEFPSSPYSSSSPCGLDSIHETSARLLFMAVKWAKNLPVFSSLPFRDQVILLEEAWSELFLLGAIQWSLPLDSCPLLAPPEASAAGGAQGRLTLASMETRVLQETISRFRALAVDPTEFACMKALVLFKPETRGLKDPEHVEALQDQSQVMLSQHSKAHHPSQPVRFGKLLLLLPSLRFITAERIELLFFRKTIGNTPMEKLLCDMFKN
NR2E3 ag-2 – agonists of human nuclear receptor NR2E3 | Q9Y5X4 | GST-NR2E3/biotin-RetCOR TR-FRET, 1536-well | inhibition of corepressor binding, % at 4.78 µM | 320,000 tested, 0.12% active;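 active means percent inhibition above the cutoff of mean plus 3 SD of all tested compounds, set per screening campaign, cut at about 20% in these data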;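 further: 0% = DMSO wells and 100% = biotin wells as full block of FRET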
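System: GST-tagged NR2E3 plus biotinylated RetCOR corepressor; Amount: 1.35 nM GST-tagged NR2E3 final; Dosing: single nominal compound dose of 4.8 µM; Schedule: 5 h incubation at 4 °C; Technique: TR-FRET with europium anti-GST and streptavidin-D2, 340 nm excitation; Controls: biotin wells as high control, 0.6% DMSO wells as low control.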
697 NFkB conf – inhibitors of the PMA/ionomycin-induced NF-kB reporter in 697 B cells, retest; inhibition, % at 4 µM; shares compounds with 697 NFkB inh; 2,000 tested, 35% active; 697 B-cell NF-kB luciferase, 16 h; in the data active means inhibition mostly above about 28%, no sharp cut-off; inactive means mostly below about 22%
Starred values were filed as active, the others as inactive; i = inactive; / = not tested or not shown.

SMILES | Jurkat NFkB inh | GASC-1 inh | 697 NFkB inh | GalR3 antag | NR2E3 ag-1 | NR2E3 ag-2 | 697 NFkB conf
COc1ccc(/C=C\C(=O)O[C@@H]2C(O)C(O[C@@H]3OC(C)[C@H](O[C@@H]4OCC(O[C@H]5O[C@H](CO)[C@@H](O)C(O)C5O)C(O)C4O)C(O)C3O)[C@H](OC(=O)[C@]34CCC(C)(C)C[C@@H]3C3=CCC5[C@@]6(C)CC(O)C(O[C@@H]7OC(CO)C(O)[C@H](O)[C@H]7O)[C@@](C)(C(=O)O)C6CC[C@@]5(C)[C@]3(CO)CC4)O[C@H]2C)cc1 (some centres not stated) | 29 | 4 | 49* | / | 96* | / | 44*
O=C(Nc1cnn(Cc2ccc(F)cc2)c1)c1cc(-c2ccco2)on1 | -9 | 7 | 41* | -6 | -9 | -7 | -10
Cc1ccc(-c2nn3c(C)nnc3c3ccccc23)cc1S(=O)(=O)NCc1ccco1 | 0 | 4 | 43* | -2 | 28 | 0 | 43*
Cc1nn(-c2ccccc2)c(C)c1/C=N/NC(=O)c1cc(C2CC2)[nH]n1 | -6 | 24 | 11 | 0 | 10 | -1 | /
COc1cccc(NC(=O)c2c(F)cccc2F)c1 | 42 | -4 | 39* | -2 | -58 | 3 | 27
CC(C)c1ccc(/C=C2\SC(=S)N(CCC(=O)NCCCn3ccnc3)C2=O)cc1 | -8 | 9 | 38* | -6 | -6 | 2 | 38*
COc1ccc(/C=C2\SC(=S)N(CCCC(=O)NNC(=O)c3ccccc3O)C2=O)cc1 | 4 | 3 | 74* | -1 | 14 | 2 | 69*
COc1cc(-c2nc(C(=O)NCC3CCCO3)cc3c2[nH]c2ccccc23)cc(OC)c1OC (configuration not stated) | -18 | -14 | 36* | 4 | 9 | 2 | 40*
CCOC(=O)CN(c1ccccn1)S(=O)(=O)c1ccc(OC)cc1 | 3 | -19 | 19 | -3 | 20 | 0 | /
COc1ccc(/C=C2\SC(=S)N(CCC(=O)Nc3cccc(O)c3)C2=O)cc1OC | -10 | -6 | 37* | -3 | -22 | -2 | 10
CCOC(=O)C(C)c1n[nH]c(=O)c2ccccc12 (configuration not stated) | -1 | 3 | 38* | -4 | -14 | 0 | 12
CCOC(=O)CN(C(=O)COC(=O)C1=NNC(=O)CC1)c1ccc(F)cc1 | 1 | -7 | 25 | -4 | -21 | / | /
COC(=O)c1cn(NC(=O)C2CCC(C)CC2)c(=O)c2ccccc12 (configuration not stated) | 3 | 1 | -8 | 1 | -19 | -3 | /
Cc1ccc([N+](=O)[O-])cc1S(=O)(=O)N1CCC(C)CC1 | -3 | -1 | 4 | -3 | -20 | 0 | /
CCOc1ccc(/C=C2\SC(=S)N(CCCC(=O)NCCCN3CCOCC3)C2=O)cc1 | 11 | -9 | 38* | -6 | 9 | -1 | 52*
C[C@H](CO)N1C[C@H](C)[C@@H](CN(C)C(=O)c2cnccn2)Oc2cc(C#CCC3CCCC3)ccc2S1(=O)=O | / | / | / | -5 | -13 | / | /
CCOc1ccc(S(=O)(=O)N2CCOCC2)c2ccccc12 | -15 | 22 | 15 | -2 | -8 | -1 | /
O=C1CC(N2CCc3ccccc32)C(=O)N1c1ccc(F)cc1 (configuration not stated) | -15 | 2 | -11 | 4 | -12 | 3 | /
Cc1ccc2nc(NC(=O)CSCC(=O)OCC(=O)c3ccc(Br)cc3)sc2c1 | 41 | -2 | 64* | -2 | -6 | 1 | 54*
COc1cnc(-c2ccccn2)nc1Oc1cccc(C(F)(F)F)c1 | -6 | -1 | -25 | -4 | -2 | 2 | /
CC(=O)Nc1ccc(NC(=O)CSc2nnc(-c3cccs3)n2N)cc1 | 19 | 10 | 40* | -6 | -10 | 2 | -1
O=C(c1cc2nc(-c3ccccc3)cc(-c3ccccc3)n2n1)N1CCN(C(=O)c2ccco2)CC1 | 18 | 3 | 42* | -3 | 6 | 3 | 36*
COc1cc(C(=O)Nc2cc(C)c(OCC(=O)N3CCOCC3)c(C)c2)cc(OC)c1OC | 5 | -6 | 36* | 4 | -7 | 0 | 32*
Cc1oc(-c2ccccc2Cl)nc1CSc1nc2c(c(=O)[nH]1)CCC2 | 10 | 3 | 41* | 7 | -2 | 2 | 24
Cc1nc(C(=O)Nc2ccccc2)sc1C1(C)CC(c2cccnc2)=NO1 (configuration not stated) | -60 | 13 | -29 | 1 | -62 | 3 | /
SMILES | Jurkat NFkB inh | GASC-1 inh | 697 NFkB inh | GalR3 antag | NR2E3 ag-1 | NR2E3 ag-2 | 697 NFkB conf
COc1cccc(C(=O)Nc2ccccc2)c1 | -37 | -2 | 16 | -2 | -42 | 0 | /
Cc1ccc(C(=O)Nc2cccc(C(F)(F)F)c2)cc1NC(=O)c1nccn1C | 1 | / | -17 | -7 | -14 | -3 | /
CCn1cc(C(=O)NCCCN2CCCC(C)C2)c(=O)c2cc(S(=O)(=O)N(C)C3CCCCC3)ccc21 (configuration not stated) | -3 | -5 | -21 | 1 | -2 | -3 | /
O=C(N/N=C/c1ccc(Cl)cc1Cl)c1ccc(-n2cnnn2)cc1 | 5 | 0 | 39* | -2 | 7 | 4 | 35*
Cc1cc(Nc2cccc(Br)c2)cc(=O)n1-c1cccc(Br)c1 | / | / | / | -9 | / | / | /
CCc1ccc(/C=C2\SC(=S)N(CCCC(=O)Nc3ccc(C(=O)O)cc3)C2=O)cc1 | -11 | -2 | 73* | 2 | 4 | -5 | 84*
NS(=O)(=O)c1ccc2nc(NC(=O)c3ccc(Br)o3)sc2c1 | -19 | 3 | -34 | -6 | -106 | 0 | /
Cc1ccc(S(=O)(=O)N[C@H](CNCc2ccccc2)C(C)C)cc1 | / | / | / | -9 | / | / | /
CCn1cc(C(=O)N2CCCC(CO)(Cc3ccccc3C)C2)cn1 (configuration not stated) | 0 | -16 | 5 | -6 | -31 | -3 | /
CCC(=O)Nc1cccc(-c2ccc(N3CCC(C)CC3)nn2)c1 | -71 | -8 | -258 | -8 | -125 | 4 | -322
CCOc1ccc(/C=C2\SC(=S)N(CCC(=O)Nc3ccc(C(=O)O)cc3)C2=O)cc1 | -3 | -2 | 81* | -9 | -14 | 0 | 77*
CN(CC1CCCO1)S(=O)(=O)c1ccc(C(=O)Nc2nc3cc4c(cc3s2)OCO4)cc1 (configuration not stated) | 26 | -1 | 62* | / | -3 | 5 | 65*
Oc1ccccc1-c1cc(-c2ccc3c(c2)OCCO3)n[nH]1 | -138 | -26 | -433 | -3 | -223 | 0 | -453
COCc1n[nH]c(=S)n1-c1cccc2ccccc12 | 12 | / | 12 | -3 | -1 | -4 | /
C/C(=N\NC(=O)c1ccc2c(c1)OCO2)c1ccc(NC(=O)CCCC(=O)O)cc1 | -7 | -2 | -6 | -3 | -49 | / | /
O=C(OCC(=O)N1CCN(C(=O)COC(=O)c2ccc(O)cc2O)CC1)c1ccc(O)cc1O | -1 | -6 | 39* | -1 | -17 | -3 | 12

Screening data (PubChem BioAssay)
